Experimental data reported in ChEMBL document CHEMBL1144254, “Synthesis and SAR of novel 4,5-diarylimidazolines as potent P2X7 receptor antagonists” (Bioorg Med Chem Lett, 2005).

System: U373 MG
Assay: Inhibitory concentration against YOPRO-1 dye uptake in U373MG cells stably expressing human P2X purinoceptor 7 using fluorescence assay
Assay type: functional, cell-based, U-373MG ATCC
How it was run: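 U373 cells stably expressing human P2X7 were grown overnight on collagen-coated plates at 35,000 cells/well. They were then preincubated 20 min at 37°C with increasing compound concentrations, in duplicate, in Mg²⁺/Ca²⁺-free HBSS. YO-PRO-1 iodide and then Bz-ATP were added, followed by 1.5 h at 37°C. Fluorescence was read at 485/530 nm against a no-compound control, and IC50 came from a nonlinear sigmoidal fit; means of duplicates, one or two experiments.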

| SMILES | IC50 [nM] |
| --- | --- |
| Fc1ccc(CCC2=N[C@H](c3ccccc3)[C@H](c3ccccc3)N2)cc1F | 120 |
| Fc1ccccc1CCC1=N[C@H](c2ccccc2)[C@H](c2ccccc2)N1 | 160 |
| Fc1ccc(CCC2=N[C@H](c3ccccc3)[C@H](c3ccccc3)N2)cc1 | 220 |
| c1ccc(CCC2=N[C@H](c3ccccc3)[C@H](c3ccccc3)N2)cc1 | 80 |
| c1ccc(CCCC2=N[C@H](c3ccccc3)[C@H](c3ccccc3)N2)cc1 | 540 |
| Cc1ccccc1CC1=N[C@H](c2ccccc2)[C@H](c2ccccc2)N1 | 320 |
| Fc1ccc(CC2=N[C@H](c3ccccc3)[C@H](c3ccccc3)N2)cc1F | 30 |
| Fc1cccc(CC2=N[C@H](c3ccccc3)[C@H](c3ccccc3)N2)c1 | 80 |
| c1ccc(C2=N[C@@H](c3ccccc3)[C@@H](c3ccccc3)N2)cc1 | 3800 |
| CC(Cc1ccccc1)C1=N[C@H](c2ccccc2)[C@H](c2ccccc2)N1 (some centres not stated) | 570 |
| c1ccc([C@H]2N=C(C3Cc4ccccc4C3)N[C@H]2c2ccccc2)cc1 | 50 |
| COc1ccc(CCC2=N[C@H](c3ccccc3)[C@H](c3ccccc3)N2)cc1 | > 3000 |
| Clc1ccccc1CCC1=N[C@H](c2ccccc2)[C@H](c2ccccc2)N1 | 70 |
| Clc1cccc(CCC2=N[C@H](c3ccccc3)[C@H](c3ccccc3)N2)c1 | 120 |
| Clc1cccc(CC2=N[C@H](c3ccccc3)[C@H](c3ccccc3)N2)c1 | 30 |
| c1ccc([C@H]2C[C@@H]2C2=N[C@H](c3ccccc3)[C@H](c3ccccc3)N2)cc1 | > 1000 |
| c1ccc(CCCCC2=N[C@H](c3ccccc3)[C@H](c3ccccc3)N2)cc1 | 610 |
| Fc1ccc(CC2=N[C@H](c3ccccc3)[C@H](c3ccccc3)N2)cc1 | 80 |
| Clc1ccc(CCC2=N[C@H](c3ccccc3)[C@H](c3ccccc3)N2)cc1Cl | 1400 |

| SMILES | IC50 [nM] |
| --- | --- |
| Clc1ccc(CC2=N[C@H](c3ccccc3)[C@H](c3ccccc3)N2)cc1 | 270 |
| C[C@@H](CC1=N[C@H](c2ccccc2)[C@H](c2ccccc2)N1)c1ccccc1 | 30 |
| Cc1ccc(CCC2=N[C@H](c3ccccc3)[C@H](c3ccccc3)N2)cc1 | 2190 |
| Fc1cccc(CC2=N[C@H](c3ccccc3)[C@H](c3ccccc3)N2)c1F | 930 |
| CC(C)(CC1=N[C@H](c2ccccc2)[C@H](c2ccccc2)N1)c1ccccc1 | 10 |
| Clc1ccc(CCC2=N[C@H](c3ccccc3)[C@H](c3ccccc3)N2)cc1 | > 1000 |
| Fc1cccc(CCC2=N[C@H](c3ccccc3)[C@H](c3ccccc3)N2)c1 | 40 |
| c1ccc([C@H]2N=C(CC3Cc4ccccc4C3)N[C@H]2c2ccccc2)cc1 | 240 |
| COc1cccc(CC2=N[C@H](c3ccccc3)[C@H](c3ccccc3)N2)c1OC | > 3000 |
| C[C@H](C1=N[C@H](c2ccccc2)[C@H](c2ccccc2)N1)c1ccccc1 | 110 |
| Clc1ccccc1CC1=N[C@H](c2ccccc2)[C@H](c2ccccc2)N1 | 160 |
| Fc1ccccc1CC1=N[C@H](c2ccccc2)[C@H](c2ccccc2)N1 | 580 |
| FC(F)(F)c1ccc(CC2=N[C@H](c3ccccc3)[C@H](c3ccccc3)N2)cc1 | 400 |
| COc1ccccc1CCC1=N[C@H](c2ccccc2)[C@H](c2ccccc2)N1 | 830 |
| Cc1ccccc1CCC1=N[C@H](c2ccccc2)[C@H](c2ccccc2)N1 | 70 |
| Cc1ccc(CC2=N[C@H](c3ccccc3)[C@H](c3ccccc3)N2)cc1 | 80 |
| COc1ccc(CCC2=N[C@H](c3ccccc3)[C@H](c3ccccc3)N2)cc1OC | > 3000 |
| c1ccc(C(CC2=N[C@H](c3ccccc3)[C@H](c3ccccc3)N2)c2ccccc2)cc1 | 320 |
